In assay [1] the test system is M1373T and A684S mutant strains. The experiment in a line: Relative drug resistance. The assay is classed as cell-based, yeast. The conditions noted are these: n = 4.
Assay [2] deals with F683L mutant strain. The following applies: original characterization; cited from earlier work.
The subject of assay [3] is F683L mutant strain. Briefly: Relative drug resistance. The format is cell-based, yeast. The following applies: n = 4.
In assay [4] the target is Pdr5 WT control strain (Saccharomyces cerevisiae, UniProt P33302). Briefly: Whole-cell R6G transport against a concentration gradient. The assay is classed as cell-based, yeast. The conditions noted are these: median; 90 min, 30 °C, Hepes-glucose buffer. The gist of the method: (§1)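 Log-phase yeast grown in YPD at 30 °C, R-1 background with integrated PDR5 under its own promoter. 3 × 10^6 cells were incubated in 0.02 M Hepes with 1 mM glucose (pH 7.0) and 20 μM R6G at 30 °C for 90 min, then washed in cold glucose-free Hepes. Median retained fluorescence was read by flow cytometry from 10,000 cells, in arbitrary units; n ≥ 4.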

In assay [5] the target is Pdr5 F1369A mutant (Saccharomyces cerevisiae, UniProt P33302, F1369A). The experiment in a line: Whole-cell R6G transport against a concentration gradient. The assay is classed as cell-based, yeast.
In assay [6] the target is Pdr5 G1371A strain (Saccharomyces cerevisiae, UniProt P33302, G1371A). The experiment in a line: Whole-cell R6G transport against a concentration gradient. The following applies: median; 90 min, 30 °C, Hepes-glucose buffer. The format is cell-based, yeast. The gist of the method: as §1
Assay [7] has as its target Pdr5 M1373A mutant (Saccharomyces cerevisiae, UniProt P33302, M1373A). Briefly: Whole-cell R6G transport against a concentration gradient. The conditions noted are these: median; 90 min, 30 °C, Hepes-glucose buffer. The assay is classed as cell-based, yeast.
In assay [8] the test system is ΔPdr5 strain. The description is as above. The conditions noted are these: median; 90 min, 30 °C, Hepes-glucose buffer. The format is cell-based, yeast.
In assay [9] the test system is Pdr5 I685A, V1372A double mutant. Described as above. The format is cell-based, yeast.
The test system of assay [10] is Pdr5 F683L mutant. Briefly: Accumulation of R6G prior to glucose-mediated efflux. The following applies: 20 μM R6G, Hepes buffer, no glucose, 90 min. The assay is classed as cell-based, yeast.
Assay [11] relates to I685A mutant strain. The format is cell-based, yeast. The conditions noted are these: liquid YPD, 30 °C, n = 3.
The subject of assay [12] is V1372A mutant strain. The assay is classed as cell-based, yeast. The conditions noted are these: liquid YPD, 30 °C, n = 3.
Assay [13] relates to M1373A mutant strain. Briefly: Relative drug resistance in liquid YPD culture. The conditions noted are these: compared with ΔPdr5 control strain. The format is cell-based, yeast.
Assay [14] addresses Pdr5 WT (Saccharomyces cerevisiae, UniProt P33302). The experiment in a line: Inhibition of Pdr5 ATPase activity in purified PM vesicles. The format is biochemical, yeast.
For assay [15], the target named is Pdr5 V1372A (Saccharomyces cerevisiae, UniProt P33302, V1372A). Briefly: biochemical. The assay is classed as biochemical, yeast.
The target of assay [16] is Pdr5 I685A (Saccharomyces cerevisiae, UniProt P33302, I685A). Briefly: biochemical. The assay is classed as biochemical, yeast.
Assay [17] has as its target Pdr5 V1372A, I685A double mutant (Saccharomyces cerevisiae, UniProt P33302, I685A/V1372A). The experiment in a line: biochemical. Also on record: species or system yeast.
Assay [18] has as its target Pdr5 G1371A (Saccharomyces cerevisiae, UniProt P33302, G1371A). Briefly: Inhibition of Pdr5 ATPase activity in purified PM vesicles. The assay is classed as biochemical, yeast. The following applies: relative to WT.

Pdr5 I685A, sequence (P33302 whole entry I685A): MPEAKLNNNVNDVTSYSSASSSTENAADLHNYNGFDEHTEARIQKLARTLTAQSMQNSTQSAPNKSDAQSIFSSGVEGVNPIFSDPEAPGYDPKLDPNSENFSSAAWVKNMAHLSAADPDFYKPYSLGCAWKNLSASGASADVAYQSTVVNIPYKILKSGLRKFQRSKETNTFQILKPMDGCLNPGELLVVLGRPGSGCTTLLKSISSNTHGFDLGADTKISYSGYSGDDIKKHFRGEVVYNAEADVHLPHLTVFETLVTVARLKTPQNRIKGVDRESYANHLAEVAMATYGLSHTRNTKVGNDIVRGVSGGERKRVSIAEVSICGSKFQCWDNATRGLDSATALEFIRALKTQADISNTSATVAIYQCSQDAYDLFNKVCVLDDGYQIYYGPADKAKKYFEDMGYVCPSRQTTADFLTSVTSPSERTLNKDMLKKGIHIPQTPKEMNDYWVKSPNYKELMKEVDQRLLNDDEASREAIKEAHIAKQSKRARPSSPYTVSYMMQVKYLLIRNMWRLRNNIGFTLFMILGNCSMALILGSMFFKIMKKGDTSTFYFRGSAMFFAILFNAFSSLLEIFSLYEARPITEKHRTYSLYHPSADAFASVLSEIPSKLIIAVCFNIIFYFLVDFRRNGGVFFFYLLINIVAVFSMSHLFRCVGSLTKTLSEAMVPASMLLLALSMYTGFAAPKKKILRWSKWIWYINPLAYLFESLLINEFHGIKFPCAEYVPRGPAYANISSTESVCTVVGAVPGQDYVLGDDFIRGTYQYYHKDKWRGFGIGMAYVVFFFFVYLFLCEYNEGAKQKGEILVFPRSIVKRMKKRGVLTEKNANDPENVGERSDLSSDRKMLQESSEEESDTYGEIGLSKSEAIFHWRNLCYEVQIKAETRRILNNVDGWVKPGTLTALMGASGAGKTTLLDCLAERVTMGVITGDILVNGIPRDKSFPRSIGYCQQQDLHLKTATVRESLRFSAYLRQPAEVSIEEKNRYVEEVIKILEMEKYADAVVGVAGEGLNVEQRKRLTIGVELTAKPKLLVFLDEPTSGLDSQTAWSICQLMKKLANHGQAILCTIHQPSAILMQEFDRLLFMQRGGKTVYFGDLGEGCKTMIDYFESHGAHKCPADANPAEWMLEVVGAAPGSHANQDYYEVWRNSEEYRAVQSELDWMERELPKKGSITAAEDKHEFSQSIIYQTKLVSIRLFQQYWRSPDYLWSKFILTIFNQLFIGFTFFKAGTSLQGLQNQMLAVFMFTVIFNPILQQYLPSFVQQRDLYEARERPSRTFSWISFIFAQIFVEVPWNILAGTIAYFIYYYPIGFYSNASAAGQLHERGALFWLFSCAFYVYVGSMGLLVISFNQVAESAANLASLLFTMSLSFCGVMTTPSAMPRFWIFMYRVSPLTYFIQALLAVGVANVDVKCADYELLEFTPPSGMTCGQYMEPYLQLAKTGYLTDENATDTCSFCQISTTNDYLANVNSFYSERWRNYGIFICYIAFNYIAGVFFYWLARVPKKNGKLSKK
Pdr5 F1369A mutant, sequence (P33302 whole entry F1369A): as the sequence (P33302 whole entry I685A) above, with A685I, F1369A counted along it
Pdr5 V1372A, sequence (P33302 whole entry V1372A): as the sequence (P33302 whole entry I685A) above, with A685I, V1372A counted along it
Pdr5 M1373A mutant, sequence (P33302 whole entry M1373A): as the sequence (P33302 whole entry I685A) above, with A685I, M1373A counted along it
Pdr5 G1371A strain, sequence (P33302 whole entry G1371A): as the sequence (P33302 whole entry I685A) above, with A685I, G1371A counted along it
Pdr5 G1371A, sequence (P33302 whole entry G1371A): as the sequence (P33302 whole entry I685A) above, with A685I, G1371A counted along it
Pdr5 WT, sequence (P33302 whole entry): as the sequence (P33302 whole entry I685A) above, with A685I counted along it
Pdr5 WT control strain, sequence (P33302 whole entry): as the sequence (P33302 whole entry I685A) above, with A685I counted along it
Pdr5 V1372A, I685A double mutant, sequence (P33302 whole entry I685A/V1372A): as the sequence (P33302 whole entry I685A) above, with V1372A counted along it

Take `OC(Cn1cncn1)(Cn1cncn1)c1ccc(F)cc1F` [fluconazole]: the “Sensitivity of M1373T and A684S mutants relative to WT” value in assay [1] is recorded as “quite hypersensitive”. Moreover, the “Sensitivity of F683L mutant” value in [2] is recorded as “hypersensitive”.
As for `CC/N=c1\cc2oc3cc(NCC)c(C)cc3c(-c3ccccc3C(=O)OCC)c-2cc1C` [R6G, rhodamine 6G], in assay [3], the “Rank of F683L mutant sensitivity among the four drugs” value is reported as “most sensitive”. In addition, in assay [1], the “Sensitivity of M1373T and A684S mutants relative to WT” value is on record as “indistinguishable from the WT”. Also, in [4], the “Retained R6G fluorescence, WT control strain” value amounted to 272.6 a.u. In assay [5] (against R6G gradient), the “Retained fluorescence of F1369A mutant relative to WT control” value is on record as ~5 ×. Moreover, the “Retained R6G fluorescence, F1369A mutant” value in [5] (median, 90 min, 30 °C, Hepes-glucose buffer) is on record as 1288 a.u. The “Retained R6G fluorescence, G1371A strain” value in assay [6] amounted to 3093 a.u. In [7], the “Retained R6G fluorescence, M1373A mutant” value was determined as 4900 a.u. Moreover, the “Retained R6G fluorescence, ΔPdr5 strain” value in assay [8] is reported as 5001 a.u. Moreover, the “Retained R6G in double mutant relative to WT strain” value in [9] is “twice”. Moreover, in [10], the “Fluorescence accumulated by F683L mutant relative to WT control” value is reported as “about 3 ×”. Moreover, the “Minimum inhibitory concentration of F683L mutant relative to WT value” in assay [2] is “one-eighth”.
`C[C@@H]1C[C@@H]([C@H](O)CC2CC(=O)NC(=O)C2)C(=O)[C@@H](C)C1` [cycloheximide]: the “Sensitivity of M1373T and A684S mutants relative to WT” value in [1] is listed as “mildly hypersensitive”. Also, the “Resistance of I685A mutant relative to WT” value in [11] was “mildly hyper-resistant”. In addition, in assay [12], the “Resistance of V1372A mutant relative to WT” value is “hypersensitive”. Moreover, in assay [13], the “Resistance of M1373A mutant” value is given as “phenotypically indistinguishable from the ΔPdr5 control strain”. Besides, the “Sensitivity of F683L mutant” value in assay [2] is recorded as “hypersensitive”.
For `CC(=O)N1CCN(c2ccc(OCC3COC(Cn4ccnc4)(c4ccc(Cl)cc4Cl)O3)cc2)CC1` (stereo not shown) [ketoconazole], the “Rank of F683L mutant sensitivity among the four drugs” value in assay [3] was “least sensitive”. Further, in assay [1], the “Sensitivity of M1373T and A684S mutants relative to WT” value was “quite hypersensitive”.
For `CC/C(=C(\c1ccccc1)c1ccc(OCCN(C)C)cc1)c1ccccc1` [tamoxifen], in assay [11], the “Resistance of I685A mutant relative to WT” value is “hypersensitive”. For the same compound, the “Resistance of V1372A mutant relative to WT” value in assay [12] is recorded as “hyper-resistant”.
For `C/C=C/C/C=C/CCC(=O)[C@H]1O[C@H]1C(N)=O` [cerulenin], the “Resistance of I685A mutant relative to WT” value in [11] was “hypersensitive”. For the same compound, the “Resistance of V1372A mutant relative to WT” value in [12] is reported as “hyper-resistant”.
Turning to `c1ccc(-c2ccc(C(c3ccccc3)n3ccnc3)cc2)cc1` (stereo not shown) [bifonazole], the IC50 in assay [14] is 2.86 µM; in assay [15], 3.29 µM; in assay [16], 2.58 µM; in assay [17], 13 µM. The “IC50 of single mutant V1372A compared with WT” value in assay [15] (ATPase inhibition, in words) was “not significantly different from the WT”. In assay [16] (ATPase inhibition, in words), the “IC50 of single mutant I685A compared with WT” value is “not significantly different from the WT”. Besides, the “Sensitivity of G1371A ATPase to allosteric inhibition” value in assay [18] is “strikingly hypersensitive”.
With `CC(C)(C)C(=O)C(Oc1ccc(Cl)cc1)n1ccnc1` (stereo not shown) [climbazole], the “Resistance of I685A mutant relative to WT” value in [11] was “hypersensitive”. The “Resistance of V1372A mutant relative to WT” value in assay [12] was “hypersensitive”. Moreover, the “Resistance of M1373A mutant” value in assay [13] is “phenotypically indistinguishable from the ΔPdr5 control strain”.

The values above are taken from article PMC9723933 (The Journal of Biological Chemistry, 2022).
